The values below come from publication PMC7557569 (RSC Medicinal Chemistry, 2020).

In data set [1] the test system is K-562 cell line. As to the kind of experiment: NCI-60 cancer cell line panel, growth inhibition. The format is cell-based. Particulars: Homo sapiens, K562.
The test system of data set [2] is RI-1 cell line xenograft. Briefly: Mouse xenograft model with the ABC DLBCL RI-1 cell line. The format is in vivo. Particulars: NOD-Scid mice, RI-1 xenograft; for tolerability / general toxicity and body weight: 100 mg kg^-1 IP. In a few lines:
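NOD-Scid mice were inoculated subcutaneously with RI-1 ABC-DLBCL cells (15 × 10^6). They were split into groups of n = 4 given test compound at 100 mg kg−1 IP once every 5 days, or control vehicle. Tumor volume (mm3) and body weight were followed to day 15.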

The target of data set [3] is T1, EphA3 (Homo sapiens, UniProt P29320).
T1 sequence (P29320 21-983): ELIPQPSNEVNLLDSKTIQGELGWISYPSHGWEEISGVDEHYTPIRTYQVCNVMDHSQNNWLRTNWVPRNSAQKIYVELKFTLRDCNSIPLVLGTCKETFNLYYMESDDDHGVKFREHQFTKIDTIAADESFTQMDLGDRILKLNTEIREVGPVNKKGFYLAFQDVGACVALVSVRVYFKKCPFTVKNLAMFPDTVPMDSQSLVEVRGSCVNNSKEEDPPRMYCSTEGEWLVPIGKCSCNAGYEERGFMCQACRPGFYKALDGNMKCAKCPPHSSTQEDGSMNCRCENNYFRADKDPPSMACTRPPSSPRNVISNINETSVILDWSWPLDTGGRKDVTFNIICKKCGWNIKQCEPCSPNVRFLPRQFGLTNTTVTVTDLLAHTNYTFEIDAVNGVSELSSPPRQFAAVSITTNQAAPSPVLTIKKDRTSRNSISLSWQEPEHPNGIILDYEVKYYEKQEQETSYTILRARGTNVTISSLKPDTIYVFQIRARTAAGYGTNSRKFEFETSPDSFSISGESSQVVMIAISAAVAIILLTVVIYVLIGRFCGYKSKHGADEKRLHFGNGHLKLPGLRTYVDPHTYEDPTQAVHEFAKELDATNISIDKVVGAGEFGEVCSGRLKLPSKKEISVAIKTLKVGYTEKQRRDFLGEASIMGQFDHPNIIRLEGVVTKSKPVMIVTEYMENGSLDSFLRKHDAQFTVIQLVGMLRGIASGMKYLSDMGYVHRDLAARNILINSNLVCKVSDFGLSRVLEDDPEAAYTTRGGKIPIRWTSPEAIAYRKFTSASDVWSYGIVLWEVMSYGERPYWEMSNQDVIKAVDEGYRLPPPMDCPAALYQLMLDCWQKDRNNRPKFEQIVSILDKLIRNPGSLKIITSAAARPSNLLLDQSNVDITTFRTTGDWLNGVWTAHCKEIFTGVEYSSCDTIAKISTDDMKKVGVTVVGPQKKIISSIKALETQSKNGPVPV
The note with it: EphA3, DSF; first generation inhibitors; ref 8d; cited from earlier work.

The subject of data set [4] is human umbilical vein endothelial cells (HUVEC). Particulars: HUVEC tube formation; previously developed inhibitors; cited from earlier work.

`Cc1ccc(-n2nc(C(C)(C)C)cc2NC(=O)Nc2ccc(-n3c(N)c(C(N)=O)c4nc5ccccc5nc43)cc2)cc1` [Compound 8a]: in data set [1], the GI50 worked out at 31 nM. Further, in data set [2], the “tolerability / general toxicity and body weight” value was “very toxic already after the first dose”.
As for `CC(C)(C)c1cc(NC(=O)Nc2ccc(-n3c(N)c(C(N)=O)c4nc5ccccc5nc43)cc2)n(-c2ccc3ncccc3c2)n1` [Compound 8b], the GI50 in data set [1] is below 10 nM. Also, the “tolerability / general toxicity and body weight” value in data set [2] is listed as “well tolerated with no general toxicity or body-weight loss”. In data set [2] (100 mg kg^-1 IP once every 5 days, day 15), the “xenograft tumor size versus control group” value was “three times smaller”.
With `Cc1ccc(O)cc1-n1c(N)c(C(N)=O)c2nc3ccccc3nc21` [Compound 1], the “Thermal shift (ΔTm)” value in data set [3] was 11.2 °C. In addition, in data set [4], the “inhibition of total branching points” value is listed as 23%, the “inhibition of total loops” value was 21% and the “inhibition of tube length” value is on record as 9%.
For `NC(=O)c1c(N)n(-c2ccc(NC(=O)Nc3cccc(C(F)(F)F)c3)cc2)c2nc3ccccc3nc12` [Compound 2], in data set [4], the “inhibition of total branching points” value is listed as 9%, the “inhibition of total loops” value was 13% and the “inhibition of tube length” value was 5%.

As usually defined, the GI50 is the concentration that inhibits growth by half. Higher therefore signals lower sensitivity of the cells.
